Assay results as given in ChEMBL document CHEMBL4118097, “Selective Inhibitors of Dual Leucine Zipper Kinase (DLK, MAP3K12) with Activity in a Model of Alzheimer's Disease” (J Med Chem, 2017).

Legend:
[1] = biological target: Serine/threonine-protein kinase 16 (Homo sapiens, UniProt O75716); experiment: Inhibition of recombinant full length His-tagged human STK16 expressed in baculovirus expression system at 1 uM by FRET assay relative to control
[2] = biological target: Tyrosine-protein kinase Blk (Homo sapiens) (UniProt P51451); experiment: Inhibition of recombinant full length His-tagged human Blk cytoplasmic domain expressed in Baculovirus expression system at 1 uM by FRET assay relative to control
[3] = biological target: Ribosomal protein S6 kinase alpha-1 (Homo sapiens) (UniProt Q15418); experiment: Inhibition of recombinant full length His-tagged human RSK1 expressed in baculovirus expression system at 1 uM by FRET assay relative to control
[4] = biological target: Protein kinase C eta type (Homo sapiens) (UniProt P24723); experiment: Inhibition of PKCeta (unknown origin) at 1 uM by FRET assay relative to control
Sequence of Protein kinase C eta type (Homo sapiens) (P24723 whole entry, the tested form may be a part): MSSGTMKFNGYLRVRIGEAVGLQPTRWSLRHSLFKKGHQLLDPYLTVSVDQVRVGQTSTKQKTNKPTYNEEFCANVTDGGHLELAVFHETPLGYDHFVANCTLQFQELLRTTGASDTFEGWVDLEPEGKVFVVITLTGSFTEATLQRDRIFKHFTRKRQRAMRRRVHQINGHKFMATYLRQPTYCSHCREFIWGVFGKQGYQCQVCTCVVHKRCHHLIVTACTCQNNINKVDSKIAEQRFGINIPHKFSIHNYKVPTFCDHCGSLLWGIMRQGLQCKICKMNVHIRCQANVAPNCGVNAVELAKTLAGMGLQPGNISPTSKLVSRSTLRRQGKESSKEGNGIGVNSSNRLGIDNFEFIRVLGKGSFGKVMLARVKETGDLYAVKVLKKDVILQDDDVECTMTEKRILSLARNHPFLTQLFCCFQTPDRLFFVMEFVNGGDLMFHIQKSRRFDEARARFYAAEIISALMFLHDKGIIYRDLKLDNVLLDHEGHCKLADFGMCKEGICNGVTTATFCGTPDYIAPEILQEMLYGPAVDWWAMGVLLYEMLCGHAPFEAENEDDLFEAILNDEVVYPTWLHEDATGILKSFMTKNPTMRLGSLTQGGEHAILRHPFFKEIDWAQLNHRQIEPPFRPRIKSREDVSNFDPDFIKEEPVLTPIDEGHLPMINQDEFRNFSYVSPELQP

[5] = biological target: Proto-oncogene tyrosine-protein kinase receptor Ret (Homo sapiens) (UniProt P07949); experiment: Inhibition of recombinant N-terminal GST-tagged human Ret cytoplasmic domain (658 to 1114 residues) expressed in baculovirus expression system at 1 uM by FRET assay relative to control
Outline: (§1)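 Single-concentration screen at 1 μM in Life Technologies SelectScreen, across a 220-kinase panel. Z′-LYTE format measures phosphorylation of a labeled peptide by FRET. Results are reported as percent inhibition.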

[6] = biological target: 5-hydroxytryptamine receptor 2B (Homo sapiens) (UniProt P41595); experiment: Binding affinity to 5HT2B receptor (unknown origin) receptor at 10 uM relative to control
Outline: (§2)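 Broad radioligand-binding and enzyme screening panel covering 42 targets (biogenic amine and neuropeptide receptors, ion channels, neurotransmitter transporters, acetylcholinesterase). Single test concentration of 10 μM. Results expressed as binding relative to control, with a hit defined as >50% of control.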

[7] = biological target: Tyrosine-protein kinase Fes/Fps (Homo sapiens) (UniProt P07332); experiment: Inhibition of recombinant full length His-tagged human FES cytoplasmic domain expressed in baculovirus expression system at 1 uM by FRET assay relative to control
[8] = biological target: Mitogen-activated protein kinase kinase kinase 20 (Homo sapiens) (UniProt Q9NYL2); experiment: Inhibition of recombinant N-terminal full length GST-tagged human ZAK expressed in baculovirus expression system at 1 uM by FRET assay relative to control; outline: as §1
[9] = biological target: BDNF/NT-3 growth factors receptor (Homo sapiens) (UniProt Q16620); experiment: Inhibition of recombinant His-tagged human TrkB cytoplasmic domain expressed in baculovirus expression system at 1 uM by FRET assay relative to control; outline: as §1
[10] = biological target: Insulin receptor (Homo sapiens) (UniProt P06213); experiment: Inhibition of recombinant His-tagged human InsR (1011 to 1382 residues) expressed in baculovirus expression system at 1 uM by FRET relative to control
Outline: (§3)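 Single-point screen at 1 μM compound in a 220-kinase panel run by Life Technologies (SelectScreen). Z′-LYTE format: phosphorylation of a labeled peptide substrate read by FRET. Values are reported as percent inhibition.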

[11] = biological target: Testis-specific serine/threonine-protein kinase 1 (Homo sapiens) (UniProt Q9BXA7); experiment: Inhibition of recombinant full length His-tagged human TSSK1 expressed in baculovirus expression system at 1 uM by FRET assay relative to control
[12] = biological target: Serine/threonine-protein kinase MRCK alpha (Homo sapiens) (UniProt Q5VT25); experiment: Inhibition of recombinant His-tagged human MRCKalpha expressed in baculovirus at 1 uM by FRET assay relative to control; outline: as §3
[13] = biological target: Mitogen-activated protein kinase kinase kinase 13 (Homo sapiens, UniProt O43283); experiment: Binding affinity to full length wild type human LZK (M1 to W966 residues) expressed in mammalian cells by KINOMEscan assay; type: cell-based
[14] = biological target: Dual specificity protein kinase CLK2 (Homo sapiens) (UniProt P49760); experiment: Inhibition of recombinant GST-tagged human CLK2 catalytic domain(137 to 498 residues)expressed in baculovirus expression system at 1 uM by FRET assay relative to control
Sequence of Dual specificity protein kinase CLK2 (Homo sapiens) (P49760 whole entry, looked up, the tested form may be a part): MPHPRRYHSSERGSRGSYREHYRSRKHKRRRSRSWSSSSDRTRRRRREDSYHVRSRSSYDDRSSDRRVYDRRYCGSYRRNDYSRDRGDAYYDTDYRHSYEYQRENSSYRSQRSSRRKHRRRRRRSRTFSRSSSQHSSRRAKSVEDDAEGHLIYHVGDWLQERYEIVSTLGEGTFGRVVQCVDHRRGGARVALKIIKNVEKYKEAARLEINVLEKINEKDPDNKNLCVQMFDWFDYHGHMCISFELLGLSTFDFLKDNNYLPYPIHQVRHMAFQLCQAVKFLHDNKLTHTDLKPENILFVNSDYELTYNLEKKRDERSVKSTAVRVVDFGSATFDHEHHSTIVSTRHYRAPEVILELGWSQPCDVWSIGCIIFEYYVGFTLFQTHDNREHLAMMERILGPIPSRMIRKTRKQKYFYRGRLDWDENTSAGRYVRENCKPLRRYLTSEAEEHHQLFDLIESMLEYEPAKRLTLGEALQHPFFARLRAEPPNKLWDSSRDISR

[15] = biological target: Dual specificity protein kinase CLK1 (Homo sapiens) (UniProt P49759); experiment: Inhibition of recombinant human GST-tagged CLK1 catalytic domain(129 to 484 residues)expressed in Escherichia coli at 1 uM by FRET assay relative to control
Sequence of Dual specificity protein kinase CLK1 (Homo sapiens) (P49759 whole entry, looked up, the tested form may be a part): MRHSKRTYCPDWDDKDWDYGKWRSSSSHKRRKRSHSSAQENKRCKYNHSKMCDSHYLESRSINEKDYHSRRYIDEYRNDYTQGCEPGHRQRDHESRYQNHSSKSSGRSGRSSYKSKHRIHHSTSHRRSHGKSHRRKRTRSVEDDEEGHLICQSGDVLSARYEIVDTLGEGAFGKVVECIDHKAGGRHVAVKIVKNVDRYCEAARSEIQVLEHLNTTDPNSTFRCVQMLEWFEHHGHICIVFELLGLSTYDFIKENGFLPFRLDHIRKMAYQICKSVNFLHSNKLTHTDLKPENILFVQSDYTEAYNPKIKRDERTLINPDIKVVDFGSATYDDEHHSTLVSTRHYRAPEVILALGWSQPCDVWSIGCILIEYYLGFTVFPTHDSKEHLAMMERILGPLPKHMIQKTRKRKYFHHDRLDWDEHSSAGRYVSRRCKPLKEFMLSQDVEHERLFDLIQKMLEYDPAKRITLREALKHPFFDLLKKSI

[16] = biological target: Tyrosine-protein kinase Srms (Homo sapiens) (UniProt Q9H3Y6); experiment: Inhibition of recombinant full length GST-tagged human Srm cytoplasmic domain expressed in baculovirus expression system at 1 uM by FRET assay relative to control
Outline: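 Part of a 220-kinase panel run at a single concentration of 1 μM. Z′-LYTE format: phosphorylation of a labelled peptide read by FRET. Values reported as percent inhibition.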

[17] = biological target: Activated CDC42 kinase 1 (Homo sapiens) (UniProt Q07912); experiment: Inhibition of recombinant GST-tagged human TNK2 catalytic/cytoplasmic domain (110 to 476 residues) expressed in baculovirus expression system at 1 uM by FRET assay relative to control; outline: as §3
[18] = biological target: GABA-A receptor; alpha-1/beta-2/gamma-2 (Homo sapiens) (UniProt P14867+P47870+P18507); experiment: Binding affinity to GABA-A alpha1beta2gamma2 receptor (unknown origin) at 10 uM relative to control; type: protein-complex assay; outline: as §2
[19] = biological target: Tyrosine-protein kinase Mer (Homo sapiens) (UniProt Q12866); experiment: Inhibition of recombinant GST-tagged human Mer cytoplasmic domain expressed in baculovirus expression system at 1 uM by FRET assay relative to control; outline: as §3
Sequence of Tyrosine-protein kinase Mer (Homo sapiens) (Q12866 whole entry, the tested form may be a part): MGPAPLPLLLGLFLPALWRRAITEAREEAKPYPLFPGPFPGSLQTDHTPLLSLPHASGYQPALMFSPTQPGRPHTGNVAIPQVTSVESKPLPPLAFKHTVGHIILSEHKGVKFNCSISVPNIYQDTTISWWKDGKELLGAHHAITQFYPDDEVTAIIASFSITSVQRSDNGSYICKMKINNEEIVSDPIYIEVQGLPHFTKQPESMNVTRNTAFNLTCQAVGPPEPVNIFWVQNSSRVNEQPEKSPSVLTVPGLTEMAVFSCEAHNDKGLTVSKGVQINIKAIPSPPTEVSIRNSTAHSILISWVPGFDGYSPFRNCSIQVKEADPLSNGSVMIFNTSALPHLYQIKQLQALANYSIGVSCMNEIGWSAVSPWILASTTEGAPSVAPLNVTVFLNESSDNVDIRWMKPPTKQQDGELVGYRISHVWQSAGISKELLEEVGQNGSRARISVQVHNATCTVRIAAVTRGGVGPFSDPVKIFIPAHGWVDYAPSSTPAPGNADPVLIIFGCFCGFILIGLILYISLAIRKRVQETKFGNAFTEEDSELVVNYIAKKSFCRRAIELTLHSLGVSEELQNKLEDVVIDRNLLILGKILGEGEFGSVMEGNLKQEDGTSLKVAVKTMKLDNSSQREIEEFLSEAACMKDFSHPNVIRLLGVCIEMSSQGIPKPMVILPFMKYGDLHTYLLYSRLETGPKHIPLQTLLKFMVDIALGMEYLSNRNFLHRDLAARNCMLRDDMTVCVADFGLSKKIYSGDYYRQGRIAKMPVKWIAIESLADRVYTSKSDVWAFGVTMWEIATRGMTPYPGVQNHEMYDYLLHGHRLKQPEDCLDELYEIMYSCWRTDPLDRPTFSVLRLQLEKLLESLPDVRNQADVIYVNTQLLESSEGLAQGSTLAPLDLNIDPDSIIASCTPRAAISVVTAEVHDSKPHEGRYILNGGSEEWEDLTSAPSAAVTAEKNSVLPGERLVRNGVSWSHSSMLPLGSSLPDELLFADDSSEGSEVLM

[20] = biological target: Cyclin-dependent kinase 5/CDK5 activator 1 (Homo sapiens) (UniProt Q00535+Q15078); experiment: Inhibition of recombinant full length His/GST-tagged human CDK5/p25 expressed in baculovirus expression system at 1 uM by FRET assay relative to control
[21] = biological target: Dual specificity protein kinase CLK4 (Homo sapiens) (UniProt Q9HAZ1); experiment: Inhibition of full length recombinant GST-tagged human CLK4 expressed in baculovirus expression system at 1 uM by FRET assay relative to control
Sequence of Dual specificity protein kinase CLK4 (Homo sapiens) (Q9HAZ1 whole entry, looked up): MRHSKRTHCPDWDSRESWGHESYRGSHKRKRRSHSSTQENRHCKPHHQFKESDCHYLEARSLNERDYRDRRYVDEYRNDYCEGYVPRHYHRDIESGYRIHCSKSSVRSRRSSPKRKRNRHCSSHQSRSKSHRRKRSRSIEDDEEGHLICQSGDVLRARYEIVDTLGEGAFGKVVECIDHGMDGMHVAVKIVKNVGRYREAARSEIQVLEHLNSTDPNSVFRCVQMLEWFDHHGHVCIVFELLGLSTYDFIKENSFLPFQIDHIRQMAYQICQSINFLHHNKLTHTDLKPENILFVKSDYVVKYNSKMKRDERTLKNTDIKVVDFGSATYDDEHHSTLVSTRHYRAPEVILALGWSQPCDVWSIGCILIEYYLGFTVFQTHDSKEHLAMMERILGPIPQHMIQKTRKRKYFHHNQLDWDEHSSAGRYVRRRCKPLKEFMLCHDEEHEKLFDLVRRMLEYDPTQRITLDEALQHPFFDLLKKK

[22] = biological target: Serine/threonine-protein kinase PAK 3 (Homo sapiens) (UniProt O75914); experiment: Inhibition of recombinant full length His-tagged human PAK3 expressed in baculovirus expression system at 1 uM by FRET assay relative to control
Sequence of Serine/threonine-protein kinase PAK 3 (Homo sapiens) (O75914 whole entry, looked up, the tested form may be a part): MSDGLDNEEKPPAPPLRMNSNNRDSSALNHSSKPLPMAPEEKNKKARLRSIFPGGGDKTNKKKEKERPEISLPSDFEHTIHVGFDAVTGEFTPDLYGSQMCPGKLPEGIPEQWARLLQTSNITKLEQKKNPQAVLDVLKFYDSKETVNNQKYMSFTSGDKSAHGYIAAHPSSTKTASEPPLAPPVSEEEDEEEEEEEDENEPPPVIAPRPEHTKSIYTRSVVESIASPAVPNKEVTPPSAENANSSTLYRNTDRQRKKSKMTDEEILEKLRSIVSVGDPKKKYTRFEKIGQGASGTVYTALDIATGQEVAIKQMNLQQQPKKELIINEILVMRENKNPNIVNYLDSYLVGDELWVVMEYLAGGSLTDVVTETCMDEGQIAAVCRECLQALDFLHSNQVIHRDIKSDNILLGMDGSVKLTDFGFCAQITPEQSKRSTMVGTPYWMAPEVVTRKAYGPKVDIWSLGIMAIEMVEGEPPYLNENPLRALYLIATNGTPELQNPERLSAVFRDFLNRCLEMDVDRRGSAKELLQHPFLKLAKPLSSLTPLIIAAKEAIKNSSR

[23] = biological target: Ephrin type-B receptor 3 (Homo sapiens) (UniProt P54753); experiment: Inhibition of recombinant GST-tagged human EphB3 cytoplasmic domain expressed in baculovirus expression system at 1 uM by FRET assay relative to control; outline: as §3
Sequence of Ephrin type-B receptor 3 (Homo sapiens) (P54753 whole entry, the tested form may be a part): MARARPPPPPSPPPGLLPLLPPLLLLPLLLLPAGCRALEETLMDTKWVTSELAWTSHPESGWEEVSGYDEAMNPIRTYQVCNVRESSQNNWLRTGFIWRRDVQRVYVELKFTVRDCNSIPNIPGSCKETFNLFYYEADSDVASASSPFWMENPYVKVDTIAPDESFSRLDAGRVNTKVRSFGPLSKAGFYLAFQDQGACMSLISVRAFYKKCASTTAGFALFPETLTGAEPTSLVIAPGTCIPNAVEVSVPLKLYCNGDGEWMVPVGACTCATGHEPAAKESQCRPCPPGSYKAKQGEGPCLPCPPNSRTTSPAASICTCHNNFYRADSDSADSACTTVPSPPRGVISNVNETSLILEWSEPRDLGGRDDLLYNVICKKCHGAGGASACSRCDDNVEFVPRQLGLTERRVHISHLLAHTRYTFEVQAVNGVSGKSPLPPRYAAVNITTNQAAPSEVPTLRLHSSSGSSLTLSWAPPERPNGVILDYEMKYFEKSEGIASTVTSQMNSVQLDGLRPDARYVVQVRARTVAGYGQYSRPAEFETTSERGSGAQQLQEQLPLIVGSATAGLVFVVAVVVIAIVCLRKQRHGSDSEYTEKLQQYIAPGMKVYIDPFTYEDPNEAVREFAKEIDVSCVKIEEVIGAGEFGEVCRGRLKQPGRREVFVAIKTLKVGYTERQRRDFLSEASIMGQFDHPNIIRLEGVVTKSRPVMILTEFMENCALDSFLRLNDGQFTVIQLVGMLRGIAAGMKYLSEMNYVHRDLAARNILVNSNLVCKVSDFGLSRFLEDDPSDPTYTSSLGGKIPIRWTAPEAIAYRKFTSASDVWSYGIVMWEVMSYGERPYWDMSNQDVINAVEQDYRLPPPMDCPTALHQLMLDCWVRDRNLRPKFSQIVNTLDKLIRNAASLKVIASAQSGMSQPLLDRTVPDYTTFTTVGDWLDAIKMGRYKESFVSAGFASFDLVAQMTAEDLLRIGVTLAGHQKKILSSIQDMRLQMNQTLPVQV

[24] = biological target: Dual specificity mitogen-activated protein kinase kinase 3 (Homo sapiens) (UniProt P46734); experiment: Inhibition of recombinant full length GST-tagged human MEK3 expressed in baculovirus expression system at 1 uM by FRET assay relative to control; outline: as §1
Sequence of Dual specificity mitogen-activated protein kinase kinase 3 (Homo sapiens) (P46734 whole entry, the tested form may be a part): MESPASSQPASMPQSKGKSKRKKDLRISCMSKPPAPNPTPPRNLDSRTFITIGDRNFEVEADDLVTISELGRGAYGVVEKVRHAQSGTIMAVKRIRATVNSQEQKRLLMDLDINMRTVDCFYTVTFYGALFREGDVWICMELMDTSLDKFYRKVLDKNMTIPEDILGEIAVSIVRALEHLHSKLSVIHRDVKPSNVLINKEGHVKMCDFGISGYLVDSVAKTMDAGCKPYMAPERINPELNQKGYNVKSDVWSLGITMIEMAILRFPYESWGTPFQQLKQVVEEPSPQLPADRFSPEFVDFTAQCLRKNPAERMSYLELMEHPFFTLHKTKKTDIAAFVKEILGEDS

[25] = biological target: Fibroblast growth factor receptor 1 (Homo sapiens) (UniProt P11362); experiment: Inhibition of recombinant His-tagged human FGFR1 cytoplasmic domain expressed in baculovirus expression system at 1 uM by FRET assay relative to control; outline: as §3
[26] = biological target: Protein-tyrosine kinase 6 (Homo sapiens) (UniProt Q13882); experiment: Inhibition of recombinant full length His-tagged human Brk cytoplasmic domain expressed in baculovirus expression system at 1 uM by FRET assay relative to control

Compound	inhibition [1]	inhibition [2]	inhibition [3]	inhibition [4]	inhibition [5]	Activity [6]	inhibition [7]	inhibition [8]	inhibition [9]	inhibition [10]	inhibition [11]	inhibition [12]	Kd [13]	inhibition [14]	inhibition [15]	inhibition [16]	inhibition [17]	Activity [18]	inhibition [19]	inhibition [20]	other results
Nc1ncc(-c2cc([C@H]3[C@@H]4CN(C5COC5)C[C@@H]43)n(CC3CC3)n2)cc1C(F)(F)F	33.2%	27.4%	2.1%	-3.9%	17.7%	> 50%	21.1%	1.4%	38.8%	11.9%	11.5%	4.3%	0.12 µM	0.3%	2.1%	4%	0.3%	> 50%	37%	9.6%	inhibition [21]: 16.4%; inhibition [22]: 17.2%; inhibition [23]: 10%; inhibition [24]: -2.7%; inhibition [25]: 3.4%; inhibition [26]: 5.8%
CC(C)n1nc(-c2cnc(N)c(OC(F)(F)F)c2)cc1[C@H]1[C@@H]2CN(C3COC3)C[C@@H]21	50.3%	5.3%	5.5%	1.7%	9.1%	> 50%	17.1%	2.5%	44.3%	16.6%	9.4%	0.4%	0.46 µM	17.6%	1.8%	-2.5%	1.3%	> 50%	22.5%	-0.8%	inhibition [21]: 14.5%; inhibition [22]: 3.6%; inhibition [23]: 4.6%; inhibition [24]: 3.6%; inhibition [25]: 2.4%; inhibition [26]: 7.8%
